# Source: PubChem (several laboratories)
# Hits are enriched below; roughly 3% of the tested compounds scored in any of these assays.
# Hep lipid drop: hepatic lipid droplet formation modulation; AML12 mouse hepatocytes, oleate lipid droplets, BODIPY imaging; inhibition, % at 6.5 µM; hit rate 0.4% among 240,000; AID 1656;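 active means lipid droplet intensity inhibited by at least 50%, with more than 500 cells counted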
#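 Assay system: AML12 mouse liver cells | Compound dosing: One dose, 6.5 µM compound | Read-out basis: Droplet intensity reduction, % inhibition | Measured by: Fluorescence imaging, 20x objective, two fields per well | Schedule: Overnight treatment with compound plus oleate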
# aDG glyco act: increases alpha dystroglycan glycosylation; activation, % at 10 µM; hit rate 0.22% among 360,000; Pro5-aDG cells, alpha-DG glycosylation AlphaScreen (IIH6); 0% Pro5, 100% B10-LARGE cell signal;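 active means activation of at least 8% versus controls, or a plate z-score of at least 8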;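 further: Pro5 are CHO cells carrying HIG-tagged alpha-DG that lacks glycosylation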
# NPR1 activator: GC-A (human) enzyme activation; HEK293 GC-A cells, cGMP TR-FRET, EC30 ANP; 0% at EC30 ANP, 100% saturating ANP; activation, % at 10 µM; hit rate 0.14% among 370,000; AID 1671463; in the data active means activation above about 40%
# NPR2 activator: GC-B (human) receptor activation. HEK293-GC-B cells, CNP EC30, cGMP TR-FRET; 0% at EC30 CNP, 100% saturating CNP. activation, % at 10 µM. AID 1920062. hit rate 0.11% among 370,000;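 active means activation at 10 µM reaching about 35% in either raw or pattern-adjusted values, limit read from the data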
# JMJD2C inh: human JMJD2C demethylase inhibition | Q9H3R0 | hit rate 0.069% among 330,000 | inhibition, % at 2.35 µM | AID 2099 | GST-JMJD2C(1-420) H3K9me3 demethylation, DELFIA europium;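 active means more than half of a compound's replicate wells show inhibition beyond 50%, single wells judged on their own value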;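 further: signal counts dimethyl H3K9 product captured on neutravidin plate; 0% = median of DMSO wells and 100% = 0.3 times that DMSO median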
# GRIN3A LBD mod: modulators (binders) of human NR3A ligand-binding domain. Tm shift relative to glycine control, % at 25 µM. hit rate 2.5% among 340,000. NR3A LBD differential scanning fluorimetry, Tm shift; 0% = protein alone, 100% = glycine-bound protein;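 active means melting temperature shift of at least 10% of the positive control shift, at one fixed dose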
# aDG conf: confirmation of alpha dystroglycan glycosylation activators. Pro5-aDG cells, alpha-DG glycosylation, IIH6 AlphaLISA; scaled to LARGE-overexpressing B10 cells as 100%. hit rate 17% among 600. shares compounds with aDG glyco act. AID 651671. activation, % at 10 µM (by protocol);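 active means activation of at least 7% in one or more replicates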;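 further: cells exposed to compound for two days before detection; 0% = DMSO-treated Pro5 cells and 100% = DMSO-treated B10-LARGE cells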
# * marks the source's active call; other numbers are inactive results; · = no result shown.
SMILES,Hep lipid drop,aDG glyco act,NPR1 activator,NPR2 activator,JMJD2C inh,GRIN3A LBD mod,aDG conf
CCCn1c(N)c(C(=O)CSc2nc(N)cc(=O)[nH]2)c(=O)n(C)c1=O,·,0.1,11.9,3.5,-476.6,1.7,·
CC12CCC(C(NC(=S)NN)C1=O)C2(C)C (stereo unspecified),·,26.6*,-0.1,4.1,·,0.5,0.4
COc1ccc(CN2CCCCC2C)cc1C (stereo unspecified),-6.3,-0.1,-9.1,-15.5,26.0,1.4,·
C=C(C)CSc1nnc(-c2cc(-c3ccc(OC)cc3)n[nH]2)n1N,·,·,-2.9,-6.5,·,·,·
CCC(=O)Nc1ccc(NC(=S)NC(=O)c2oc3ccccc3c2C)cc1,22.1,-0.2,0.3,-4.0,4.5,2.4,·
O=C(CN1C(=O)CCC1=O)Nc1nc(-c2cccs2)cs1,·,-0.1,10.2,3.4,-1.5,-0.6,·
CC1=C(C(=O)N2CCCCCC2)CC(CC(=O)NC(c2ccccc2)c2ccccc2)C(=O)N1CCC1=CCCCC1 (stereo unspecified),·,-0.2,-1.5,-2.1,·,·,·
CCN(CC)S(=O)(=O)c1ccc2[nH]c(=O)cc(C(=O)Nc3cccc(C(C)=O)c3)c2c1,27.2,9.2*,-5.8,-2.6,-0.4,-2.2,-0.6
Cc1cc(OC(=O)c2c(C)cc(OC(=O)c3c(C)cc(O)cc3O)cc2O)cc(O)c1C(=O)O,·,6.1*,-6.5,-8.9,32.6,3.4,0.2
COCCCNC(=O)C[C@H]1C[C@@]2(C(=O)OC)C(=C[C@H](C(C)C)O[C@@H]2C2CC2)N(Cc2ccco2)C1=O,·,·,-1.9,-4.0,·,·,·
COCCOC(=O)C1=C(C)NC(SCC(=O)NC(C)(C)C)=C(C#N)C1c1ccco1 (stereo unspecified),·,-0.4,3.9,2.3,14.9,-2.5,·
COc1ccc(Cl)cc1NC(=O)c1ccccc1C,-10.4,0.1,-1.2,1.3,6.5,-0.2,·
Cc1cccc(NC(=O)c2ccc([N+](=O)[O-])s2)c1C,-9.9,10.1*,3.9,3.2,10.8,-0.8,1.4
CC(C)NC(=O)N(C)C[C@H]1Oc2ccc(NS(=O)(=O)c3cn(C)cn3)cc2C(=O)N([C@H](C)CO)C[C@@H]1C,·,9.3*,0.8,1.3,0.3,-0.4,1.8
Cc1cc(OCc2nc(-c3cccs3)no2)cc(C)c1Cl,·,7.7*,1.7,-8.4,-14.0,-6.9,0.2
CCC(CC)C(=O)OCC(=O)C1(O)CCC2C3CCC4=CC(=O)CCC4(C)C3C(O)CC21C (stereo unspecified),·,0.3,3.3,7.5,·,2.0,·
COC(=O)[C@]12C[C@H](CC(=O)NCc3cccc4ccccc34)C(=O)N(Cc3ccccc3)C1=C[C@H](C1CCCC1)O[C@@H]2C,·,·,-2.7,-5.1,·,·,·
CCc1ccc(NC(=S)NC2CC3CCCC(C2)N3Cc2cccs2)cc1 (stereo unspecified),·,4.0*,-1.6,-1.0,-7.8,-5.3,2.4
N#CCc1ccc(OC[C@@H](O)CN2CCC(C(O)(c3ccccc3)c3ccccc3)CC2)cc1,·,·,-16.7,-7.6,·,·,·
COCCNC(=O)/C(C#N)=C/c1ccc(-c2ccc(OC)cc2[N+](=O)[O-])o1,·,-0.3,-1.7,0.6,12.2,0.1,·
Nc1nc2c(ncn2[C@@H]2O[C@H](CNCc3ccc4ncccc4c3)[C@@H](O)[C@H]2O)c(=O)[nH]1,·,-0.2,12.2,13.3,·,·,·
Cc1nc(NC(C)c2ccccc2)c2oc3ccccc3c2n1 (stereo unspecified),·,6.7*,1.9,-14.0,-0.1,-0.8,0.3
Cc1nnc(SCc2ccccn2)n(N)c1=O,30.8,3.5*,0.6,1.4,1.9,0.8,0.0
COc1ccc(C(C(=O)Nc2ccc(F)cc2)N2CCN(CC(=O)N3CCCC3)CC2)cc1 (stereo unspecified),·,8.6*,5.1,-0.7,·,·,0.4
